Data from ChEMBL document CHEMBL1146214, “Bioactive cardenolides from the stems and twigs of Nerium oleander” (J Nat Prod, 2007).

Key:
A549 [1] = test: Inhibition of induction of ICAM1 expression in human A549 cells in presence of TNFalpha after 1 hr; format: functional, cell-based; conditions: A549, 1 h
How it was run: (§1)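 A549 cells (2 × 10⁴ cells/well) were pretreated with a range of compound concentrations for 1 h, then stimulated with IL-1α or TNF-α for 6 h. Surface ICAM-1 was detected with primary and secondary antibodies plus enzyme substrate, read as absorbance at 415 nm. Expression was taken as % of control after subtracting the unstimulated background. IC50 was derived from this, using triplicate cultures.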

A549 [2] = test: Inhibition of induction of ICAM1 expression in human A549 cells in presence of IL1-alpha after 1 hr; format: functional, cell-based; conditions: A549, 1 h; how it was run: as §1
A549 [3] = test: Viability of human A549 cells by MTT assay after 24 hrs; format: cell-based; conditions: A549, 24 h
How it was run: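 A549 cells were exposed to serial compound dilutions for 24 h, and viability was measured by MTT. Viability % was taken as background-corrected absorbance relative to control. IC50 was derived from this, using triplicate cultures.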

[4] = Growth inhibition of human WI38 cells; format: cell-based; conditions: WI-38
How it was run: (§2)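 Growth inhibition assayed in normal human fibroblasts WI-38, their malignant transformant VA-13, and human liver tumour HepG2 cells; IC50 reported.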

WI-38 VA13 = test: Growth inhibition of human VA13 cells; format: functional, cell-based; how it was run: as §2
HepG2 = test: Growth inhibition of human HepG2 cells; format: functional, cell-based; how it was run: as §2
[5] = Reversal of multidrug resistance assessed as effect on calcein accumulation in MDR-human 2780 AD cells at 0.25 ug/ml relative to control; format: functional
How it was run: (§3)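 Multidrug-resistant human ovarian cancer 2780AD cells were loaded with calcein AM in the presence of test compound at 0.25, 2.5 or 25 μg/mL. Intracellular calcein, formed by enzymatic hydrolysis, was measured by fluorescence and expressed relative to a no-compound control. Values are means of triplicate determinations.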

[6] = Reversal of multidrug resistance assessed as effect on calcein accumulation in MDR-human 2780 AD cells at 2.5 ug/ml relative to control; format: functional; how it was run: as §3
[7] = Reversal of multidrug resistance assessed as effect on calcein accumulation in MDR-human 2780 AD cells at 25 ug/ml relative to control; format: functional; how it was run: as §3
[8] = Reversal of multidrug resistance assessed as effect on calcein accumulation in MDR-human 2780 AD cells at 0.25 ug/ml relative to verapamil; format: functional
How it was run: (§4)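 Multidrug-resistant 2780AD ovarian cancer cells were incubated with calcein AM plus test compound at 0.25, 2.5 or 25 μg/mL. Cellular calcein accumulation was read by fluorescence and expressed as a percentage of the verapamil response. Values are based on triplicate determinations.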

[9] = Reversal of multidrug resistance assessed as effect on calcein accumulation in MDR-human 2780 AD cells at 2.5 ug/ml relative to verapamil; format: functional; how it was run: as §4
[10] = Reversal of multidrug resistance assessed as effect on calcein accumulation in MDR-human 2780 AD cells at 25 ug/ml relative to verapamil; format: functional; how it was run: as §4

SMILES	IC50 (A549 [1])	IC50 (A549 [2])	IC50 (A549 [3])	IC50 [4]	IC50 (WI-38 VA13)	IC50 (HepG2)	Activity [5]	Activity [6]	Activity [7]	Activity [8]	Activity [9]	Activity [10]
CO[C@@H]1C[C@H](O[C@H]2CC[C@@]3(C)[C@H](CC[C@@H]4[C@@H]3CC[C@]3(C)[C@@H](C5=CC(=O)OC5)CC[C@]43O)C2)O[C@H](C)[C@@H]1O	0.48 µM	0.2 µM	> 316 µM	0.07 µM	0.18 µM	1.5 µM	93%	89%	96%			
CC(=O)O[C@H]1C(=O)[C@@]2(C)[C@H]([C@H](OC(=O)c3ccccc3)[C@]3(O)C[C@H](OC(=O)[C@H](O)[C@@H](NC(=O)c4ccccc4)c4ccccc4)C(C)=C1C3(C)C)[C@]1(OC(C)=O)CO[C@@H]1C[C@@H]2O [PACLITAXEL]				0.04 µM								
COc1cccc2c1C(=O)c1c(O)c3c(c(O)c1C2=O)C[C@@](O)(C(=O)CO)C[C@@H]3O[C@H]1C[C@H](N)[C@H](O)[C@H](C)O1 [DOXORUBICIN]				0.7 µM	0.4 µM	1.3 µM						
CO[C@@H]1C[C@H](O[C@H]2CC[C@@]3(C)[C@@H](CC[C@@H]4[C@@H]3CC[C@]3(C)[C@@H](C5=CC(=O)OC5)[C@@H](OC(C)=O)C[C@]43O)C2)O[C@H](C)[C@@H]1O	16.9 µM	21.5 µM	> 100 µM	23 µM	0.72 µM		105%	126%	109%	113%	128%	82%
CO[C@H]1C[C@H](O[C@H]2CC[C@@]3(C)[C@H](CC[C@@H]4[C@@H]3CC[C@]3(C)[C@@H](C5=CC(=O)OC5)[C@@H](OC(C)=O)C[C@]43O)C2)O[C@H](C)[C@@H]1O		0.57 µM	> 1000 µM	0.08 µM	0.24 µM	0.82 µM	90%	81%	91%			
C[C@]12CC[C@H](O)C[C@H]1CC[C@@H]1[C@@H]2CC[C@]2(C)[C@@H](C3=CC(=O)OC3)CC[C@]12O [DIGITOXIGENIN]		0.62 µM	> 316 µM	11.8 µM	1.9 µM	18 µM	86%	74%	66%			
CO[C@@H]1C[C@H](O[C@H]2CC[C@@]3(C)[C@H](CC[C@@]45O[C@@]46CC[C@H](C4=CC(=O)OC4)[C@@]6(C)CC[C@H]35)C2)O[C@H](C)[C@@H]1O		13.9 µM	> 316 µM	33.1 µM	13.4 µM	76.4 µM	92%	102%	112%			
CO[C@H]1C[C@H](O[C@H]2CC[C@@]3(C)[C@H](CC[C@@]45O[C@@]46CC=C(C4=CC(=O)OC4)[C@@]6(C)CC[C@H]35)C2)O[C@H](C)[C@@H]1O	55.4 µM	69.3 µM	> 100 µM	16.3 µM	85.7 µM	81.4 µM	99%	100%	102%			
CC(=O)O[C@H]1C[C@]2(O)[C@@H]3CC[C@@H]4C[C@@H](O)CC[C@]4(C)[C@H]3CC[C@]2(C)[C@H]1C1=CC(=O)OC1	0.36 µM	0.52 µM	> 100 µM	1.7 µM	0.16 µM	0.2 µM	92%	100%	99%			
CO[C@H]1C[C@H](O[C@H]2CC[C@@]3(C)[C@H](CC[C@@H]4[C@@H]3CC[C@]3(C)[C@@H](C5=CC(=O)OC5)CC[C@]43O)C2)O[C@H](C)[C@@H]1O	0.16 µM	0.2 µM	> 100 µM	< 0.02 µM	0.8 µM	0.14 µM	89%	83%	86%			
CO[C@@H]1C[C@H](O[C@H]2CC[C@@]3(C)[C@H](CC[C@]4(O)[C@@H]3CC[C@]3(C)[C@@H](C5=CC(=O)OC5)CC[C@@]34O)C2)O[C@H](C)[C@@H]1O	5.9 µM	6 µM	> 100 µM	9.4 µM	1.6 µM	4.7 µM	112%	107%	112%			
CO[C@@H]1C[C@H](O[C@H]2CC[C@@]3(C)[C@H](CC[C@@]45O[C@@]46CC=C(C4=CC(=O)OC4)[C@@]6(C)CC[C@H]35)C2)O[C@H](C)[C@@H]1O		133 µM	> 316 µM				88%	89%	99%			
CO[C@@H]1C[C@H](O[C@H]2CC[C@@]3(C)[C@H](CC[C@@]45O[C@@]46C[C@H]4O[C@@]4(C4=CC(=O)OC4)[C@@]6(C)CC[C@H]35)C2)O[C@H](C)[C@@H]1O	45.6 µM	62.1 µM	> 100 µM	40.9 µM		74.1 µM	104%	96%	97%			
CO[C@@H]1C[C@H](O[C@H]2CC[C@@]3(C)[C@H](CC[C@@H]4[C@@H]3CC[C@]3(C)[C@@H](C5=CC(=O)OC5)[C@@H](OC(C)=O)C[C@]43O)C2)O[C@H](C)[C@@H]1O	0.31 µM	0.51 µM	> 316 µM	0.09 µM	0.17 µM	1.5 µM	67%	77%	75%			
